Measured values published in ChEMBL document CHEMBL4477207, “Discovery of Novel 3-Quinoline Carboxamides as Potent, Selective, and Orally Bioavailable Inhibitors of Ataxia Telangiectasia Mutated (ATM) Kinase” (J Med Chem, 2016).
Converted amounts (≈) assume the structure as drawn. The source made the active and inactive calls. No cut-off for these calls is given here.

Columns and labels:
[1] = Intrinsic clearance in human hepatocytes assessed per million cells; assay type: ADME, cell-based, Hepatocyte; details: read-out: CLH
Outline: (§1)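 Intrinsic clearance measured in hepatocytes of each species, reported as µL/min/10⁶ cells.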

SW-620 = test: Antitumor activity against human SW620 cells xenografted in immunocompromised athymic Swiss nude mouse assessed as tumor growth inhibition at 50 mg/kg bid administered via oral gavage for 3 days a week for 3 weeks regime after 24 hrs of topoisomerase-1 inhibitor irinotecan administration; assay type: functional, organism-based
[2] = Oral bioavailability in Han Wistar rat at 5 mg/kg; assay type: ADME, organism-based; details: in vivo
[3] = Fraction unbound in mouse plasma by equilibrium dialysis method; assay type: ADME, cell-free
[4] = Apparent permeability from apical to basolateral side in human Caco2 cells; assay type: ADME, cell-based; details: Caco-2
[5] = target: T1, Tyrosine-protein kinase Mer (Homo sapiens) (UniProt Q12866); test: Inhibition of N-terminal GST-tagged recombinant human Mer (557 to 882 residues) expressed in baculovirus infected Sf21 cells using GGMEDIYFEFMGGKKK as substrate at 1 uM relative to control
T1 sequence (whole entry): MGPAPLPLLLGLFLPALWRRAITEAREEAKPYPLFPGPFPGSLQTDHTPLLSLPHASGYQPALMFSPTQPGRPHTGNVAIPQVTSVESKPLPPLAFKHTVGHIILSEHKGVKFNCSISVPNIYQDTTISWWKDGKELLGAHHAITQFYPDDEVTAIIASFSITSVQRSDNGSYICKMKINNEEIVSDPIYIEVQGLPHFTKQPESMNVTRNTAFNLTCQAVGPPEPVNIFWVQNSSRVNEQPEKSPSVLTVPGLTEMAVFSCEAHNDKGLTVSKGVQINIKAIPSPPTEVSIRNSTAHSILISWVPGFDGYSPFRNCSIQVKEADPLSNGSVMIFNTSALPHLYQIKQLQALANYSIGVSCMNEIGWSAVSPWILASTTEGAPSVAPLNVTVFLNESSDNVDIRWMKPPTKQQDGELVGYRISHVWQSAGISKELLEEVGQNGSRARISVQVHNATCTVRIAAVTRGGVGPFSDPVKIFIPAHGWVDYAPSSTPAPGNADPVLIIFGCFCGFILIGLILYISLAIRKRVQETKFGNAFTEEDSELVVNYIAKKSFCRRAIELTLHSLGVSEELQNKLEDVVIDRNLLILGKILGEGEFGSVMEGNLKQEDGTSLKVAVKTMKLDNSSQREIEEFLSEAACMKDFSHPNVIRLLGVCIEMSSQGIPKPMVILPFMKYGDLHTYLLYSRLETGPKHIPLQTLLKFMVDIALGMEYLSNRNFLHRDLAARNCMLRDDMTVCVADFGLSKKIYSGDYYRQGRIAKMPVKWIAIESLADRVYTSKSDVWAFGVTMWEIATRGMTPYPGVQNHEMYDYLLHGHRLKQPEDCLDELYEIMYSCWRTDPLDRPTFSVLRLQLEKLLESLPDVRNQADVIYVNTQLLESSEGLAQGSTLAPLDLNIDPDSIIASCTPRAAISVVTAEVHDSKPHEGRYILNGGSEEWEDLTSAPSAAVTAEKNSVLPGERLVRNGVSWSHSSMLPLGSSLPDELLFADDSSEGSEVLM

[6] = Clearance in Han Wistar rat at 2 mg/kg, iv or 5 mg/kg, po; assay type: ADME, organism-based; details: in vivo
[7] = target: Dual specificity protein kinase CLK1 (Homo sapiens) (UniProt P49759); test: Inhibition of N-terminal His6-tagged recombinant human CLK1 (130-end residues) expressed in baculovirus infected Sf21 cells at 1 uM relative to control
[8] = AUC (0 to 24 hrs) in nude mouse at 50 mg/kg, po; assay type: ADME, organism-based; set-up: dose 50 mg/kg, time < 24 hr, route oral; details: in vivo
Outline: (§2)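 Nude mice, single oral dose of 50 mg/kg. Vehicle was either a propylene glycol aqueous solution or 10% DMSO:90% captisol solution.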

[9] = Fraction unbound in human plasma by equilibrium dialysis method; assay type: ADME, cell-free
[10] = Cmax in nude mouse at 50 mg/kg, po; assay type: ADME, organism-based; set-up: dose 50 mg/kg, route oral; details: in vivo; outline: as §2
[11] = target: T2, Phosphatidylinositol 4,5-bisphosphate 3-kinase catalytic subunit beta isoform (Homo sapiens, UniProt P42338); test: Inhibition of human recombinant PI3Kbeta using PIP2/ATP as substrate incubated for 20 mins followed by substrate addition by Kinase Glo reagent based luminescence assay
[12] = Intrinsic clearance in mouse hepatocytes assessed per million cells; assay type: ADME, cell-based, Hepatocyte; details: read-out: CLH; outline: as §1
[13] = target: Dual specificity protein kinase CLK4 (Homo sapiens) (UniProt Q9HAZ1); test: Inhibition of recombinant human CLK4 at 1 uM
[14] = Clearance in dog at 1 mg/kg, iv or 2 mg/kg, po; assay type: ADME, organism-based, Canis lupus familiaris; details: in vivo
[15] = target: Serine/threonine-protein kinase mTOR (Homo sapiens, UniProt P42345); test: Inhibition of C-terminal FLAG-tagged recombinant mTOR (1362 to 2549 residues) (unknown origin) using Biotin-Ahx-Lys-Lys-Ala-Asn-Gln-Val-Phe-Leu-Gly-Phe-Thr-Tyr-Val-Ala-Pro-Ser-Val-Leu-Glu-Ser-Val-Lys-Glu-NH2 as substrate after 90 mins by AlphaScreen assay
[16] = target: T2, Phosphatidylinositol 4,5-bisphosphate 3-kinase catalytic subunit beta isoform; test: Inhibition of PI3Kbeta (unknown origin) by cell based assay
[17] = target: T3, Phosphatidylinositol 4,5-bisphosphate 3-kinase catalytic subunit alpha isoform (Homo sapiens, UniProt P42336); test: Inhibition of PI3Kalpha in human BT474 cells assessed as reduction in AKT phosphorylation at Thr-308 residue; assay type: cell-based
T3 sequence (P42336 whole entry, canonical isoform): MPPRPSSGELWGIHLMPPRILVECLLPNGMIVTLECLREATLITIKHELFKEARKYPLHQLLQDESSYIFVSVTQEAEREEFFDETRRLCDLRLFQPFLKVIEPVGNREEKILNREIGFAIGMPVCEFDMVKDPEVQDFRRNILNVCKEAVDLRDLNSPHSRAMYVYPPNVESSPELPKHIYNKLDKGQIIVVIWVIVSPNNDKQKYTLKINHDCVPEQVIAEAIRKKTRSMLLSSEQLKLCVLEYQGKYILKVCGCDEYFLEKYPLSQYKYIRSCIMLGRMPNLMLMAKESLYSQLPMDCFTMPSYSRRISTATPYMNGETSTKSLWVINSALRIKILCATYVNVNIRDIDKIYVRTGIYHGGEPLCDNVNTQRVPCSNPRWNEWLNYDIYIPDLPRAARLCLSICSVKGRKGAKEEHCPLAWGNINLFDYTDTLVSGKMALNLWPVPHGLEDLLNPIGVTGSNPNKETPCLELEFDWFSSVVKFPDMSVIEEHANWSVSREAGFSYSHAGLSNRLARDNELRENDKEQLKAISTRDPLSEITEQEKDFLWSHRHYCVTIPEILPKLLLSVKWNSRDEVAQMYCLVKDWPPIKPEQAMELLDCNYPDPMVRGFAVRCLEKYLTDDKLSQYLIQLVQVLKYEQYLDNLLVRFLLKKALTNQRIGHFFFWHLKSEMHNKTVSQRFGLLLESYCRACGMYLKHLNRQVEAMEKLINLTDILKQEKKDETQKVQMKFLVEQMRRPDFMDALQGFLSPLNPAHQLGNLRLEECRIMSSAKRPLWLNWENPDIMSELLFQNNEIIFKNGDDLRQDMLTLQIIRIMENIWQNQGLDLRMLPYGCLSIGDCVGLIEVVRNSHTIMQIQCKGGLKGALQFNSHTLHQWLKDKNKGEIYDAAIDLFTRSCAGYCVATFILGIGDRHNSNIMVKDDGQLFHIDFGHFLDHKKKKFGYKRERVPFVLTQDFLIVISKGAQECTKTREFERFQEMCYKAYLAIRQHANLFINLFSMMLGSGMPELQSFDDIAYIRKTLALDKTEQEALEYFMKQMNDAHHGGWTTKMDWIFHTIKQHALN

in vitro [18] = details: human, hepatocytes
[19] = Fraction unbound in dog plasma by equilibrium dialysis method; assay type: ADME, cell-free, Canis lupus familiaris
[20] = target: Glycogen synthase kinase-3 beta (Homo sapiens, UniProt P49841); test: Inhibition of GSK3beta (unknown origin)
[21] = target: T4, DNA-dependent protein kinase catalytic subunit (Homo sapiens, UniProt P78527); test: Inhibition of DNAPK phosphorylation at Ser-2056 residue in human HT-29 cells; assay type: cell-based
T4 sequence (P78527 whole entry, canonical isoform): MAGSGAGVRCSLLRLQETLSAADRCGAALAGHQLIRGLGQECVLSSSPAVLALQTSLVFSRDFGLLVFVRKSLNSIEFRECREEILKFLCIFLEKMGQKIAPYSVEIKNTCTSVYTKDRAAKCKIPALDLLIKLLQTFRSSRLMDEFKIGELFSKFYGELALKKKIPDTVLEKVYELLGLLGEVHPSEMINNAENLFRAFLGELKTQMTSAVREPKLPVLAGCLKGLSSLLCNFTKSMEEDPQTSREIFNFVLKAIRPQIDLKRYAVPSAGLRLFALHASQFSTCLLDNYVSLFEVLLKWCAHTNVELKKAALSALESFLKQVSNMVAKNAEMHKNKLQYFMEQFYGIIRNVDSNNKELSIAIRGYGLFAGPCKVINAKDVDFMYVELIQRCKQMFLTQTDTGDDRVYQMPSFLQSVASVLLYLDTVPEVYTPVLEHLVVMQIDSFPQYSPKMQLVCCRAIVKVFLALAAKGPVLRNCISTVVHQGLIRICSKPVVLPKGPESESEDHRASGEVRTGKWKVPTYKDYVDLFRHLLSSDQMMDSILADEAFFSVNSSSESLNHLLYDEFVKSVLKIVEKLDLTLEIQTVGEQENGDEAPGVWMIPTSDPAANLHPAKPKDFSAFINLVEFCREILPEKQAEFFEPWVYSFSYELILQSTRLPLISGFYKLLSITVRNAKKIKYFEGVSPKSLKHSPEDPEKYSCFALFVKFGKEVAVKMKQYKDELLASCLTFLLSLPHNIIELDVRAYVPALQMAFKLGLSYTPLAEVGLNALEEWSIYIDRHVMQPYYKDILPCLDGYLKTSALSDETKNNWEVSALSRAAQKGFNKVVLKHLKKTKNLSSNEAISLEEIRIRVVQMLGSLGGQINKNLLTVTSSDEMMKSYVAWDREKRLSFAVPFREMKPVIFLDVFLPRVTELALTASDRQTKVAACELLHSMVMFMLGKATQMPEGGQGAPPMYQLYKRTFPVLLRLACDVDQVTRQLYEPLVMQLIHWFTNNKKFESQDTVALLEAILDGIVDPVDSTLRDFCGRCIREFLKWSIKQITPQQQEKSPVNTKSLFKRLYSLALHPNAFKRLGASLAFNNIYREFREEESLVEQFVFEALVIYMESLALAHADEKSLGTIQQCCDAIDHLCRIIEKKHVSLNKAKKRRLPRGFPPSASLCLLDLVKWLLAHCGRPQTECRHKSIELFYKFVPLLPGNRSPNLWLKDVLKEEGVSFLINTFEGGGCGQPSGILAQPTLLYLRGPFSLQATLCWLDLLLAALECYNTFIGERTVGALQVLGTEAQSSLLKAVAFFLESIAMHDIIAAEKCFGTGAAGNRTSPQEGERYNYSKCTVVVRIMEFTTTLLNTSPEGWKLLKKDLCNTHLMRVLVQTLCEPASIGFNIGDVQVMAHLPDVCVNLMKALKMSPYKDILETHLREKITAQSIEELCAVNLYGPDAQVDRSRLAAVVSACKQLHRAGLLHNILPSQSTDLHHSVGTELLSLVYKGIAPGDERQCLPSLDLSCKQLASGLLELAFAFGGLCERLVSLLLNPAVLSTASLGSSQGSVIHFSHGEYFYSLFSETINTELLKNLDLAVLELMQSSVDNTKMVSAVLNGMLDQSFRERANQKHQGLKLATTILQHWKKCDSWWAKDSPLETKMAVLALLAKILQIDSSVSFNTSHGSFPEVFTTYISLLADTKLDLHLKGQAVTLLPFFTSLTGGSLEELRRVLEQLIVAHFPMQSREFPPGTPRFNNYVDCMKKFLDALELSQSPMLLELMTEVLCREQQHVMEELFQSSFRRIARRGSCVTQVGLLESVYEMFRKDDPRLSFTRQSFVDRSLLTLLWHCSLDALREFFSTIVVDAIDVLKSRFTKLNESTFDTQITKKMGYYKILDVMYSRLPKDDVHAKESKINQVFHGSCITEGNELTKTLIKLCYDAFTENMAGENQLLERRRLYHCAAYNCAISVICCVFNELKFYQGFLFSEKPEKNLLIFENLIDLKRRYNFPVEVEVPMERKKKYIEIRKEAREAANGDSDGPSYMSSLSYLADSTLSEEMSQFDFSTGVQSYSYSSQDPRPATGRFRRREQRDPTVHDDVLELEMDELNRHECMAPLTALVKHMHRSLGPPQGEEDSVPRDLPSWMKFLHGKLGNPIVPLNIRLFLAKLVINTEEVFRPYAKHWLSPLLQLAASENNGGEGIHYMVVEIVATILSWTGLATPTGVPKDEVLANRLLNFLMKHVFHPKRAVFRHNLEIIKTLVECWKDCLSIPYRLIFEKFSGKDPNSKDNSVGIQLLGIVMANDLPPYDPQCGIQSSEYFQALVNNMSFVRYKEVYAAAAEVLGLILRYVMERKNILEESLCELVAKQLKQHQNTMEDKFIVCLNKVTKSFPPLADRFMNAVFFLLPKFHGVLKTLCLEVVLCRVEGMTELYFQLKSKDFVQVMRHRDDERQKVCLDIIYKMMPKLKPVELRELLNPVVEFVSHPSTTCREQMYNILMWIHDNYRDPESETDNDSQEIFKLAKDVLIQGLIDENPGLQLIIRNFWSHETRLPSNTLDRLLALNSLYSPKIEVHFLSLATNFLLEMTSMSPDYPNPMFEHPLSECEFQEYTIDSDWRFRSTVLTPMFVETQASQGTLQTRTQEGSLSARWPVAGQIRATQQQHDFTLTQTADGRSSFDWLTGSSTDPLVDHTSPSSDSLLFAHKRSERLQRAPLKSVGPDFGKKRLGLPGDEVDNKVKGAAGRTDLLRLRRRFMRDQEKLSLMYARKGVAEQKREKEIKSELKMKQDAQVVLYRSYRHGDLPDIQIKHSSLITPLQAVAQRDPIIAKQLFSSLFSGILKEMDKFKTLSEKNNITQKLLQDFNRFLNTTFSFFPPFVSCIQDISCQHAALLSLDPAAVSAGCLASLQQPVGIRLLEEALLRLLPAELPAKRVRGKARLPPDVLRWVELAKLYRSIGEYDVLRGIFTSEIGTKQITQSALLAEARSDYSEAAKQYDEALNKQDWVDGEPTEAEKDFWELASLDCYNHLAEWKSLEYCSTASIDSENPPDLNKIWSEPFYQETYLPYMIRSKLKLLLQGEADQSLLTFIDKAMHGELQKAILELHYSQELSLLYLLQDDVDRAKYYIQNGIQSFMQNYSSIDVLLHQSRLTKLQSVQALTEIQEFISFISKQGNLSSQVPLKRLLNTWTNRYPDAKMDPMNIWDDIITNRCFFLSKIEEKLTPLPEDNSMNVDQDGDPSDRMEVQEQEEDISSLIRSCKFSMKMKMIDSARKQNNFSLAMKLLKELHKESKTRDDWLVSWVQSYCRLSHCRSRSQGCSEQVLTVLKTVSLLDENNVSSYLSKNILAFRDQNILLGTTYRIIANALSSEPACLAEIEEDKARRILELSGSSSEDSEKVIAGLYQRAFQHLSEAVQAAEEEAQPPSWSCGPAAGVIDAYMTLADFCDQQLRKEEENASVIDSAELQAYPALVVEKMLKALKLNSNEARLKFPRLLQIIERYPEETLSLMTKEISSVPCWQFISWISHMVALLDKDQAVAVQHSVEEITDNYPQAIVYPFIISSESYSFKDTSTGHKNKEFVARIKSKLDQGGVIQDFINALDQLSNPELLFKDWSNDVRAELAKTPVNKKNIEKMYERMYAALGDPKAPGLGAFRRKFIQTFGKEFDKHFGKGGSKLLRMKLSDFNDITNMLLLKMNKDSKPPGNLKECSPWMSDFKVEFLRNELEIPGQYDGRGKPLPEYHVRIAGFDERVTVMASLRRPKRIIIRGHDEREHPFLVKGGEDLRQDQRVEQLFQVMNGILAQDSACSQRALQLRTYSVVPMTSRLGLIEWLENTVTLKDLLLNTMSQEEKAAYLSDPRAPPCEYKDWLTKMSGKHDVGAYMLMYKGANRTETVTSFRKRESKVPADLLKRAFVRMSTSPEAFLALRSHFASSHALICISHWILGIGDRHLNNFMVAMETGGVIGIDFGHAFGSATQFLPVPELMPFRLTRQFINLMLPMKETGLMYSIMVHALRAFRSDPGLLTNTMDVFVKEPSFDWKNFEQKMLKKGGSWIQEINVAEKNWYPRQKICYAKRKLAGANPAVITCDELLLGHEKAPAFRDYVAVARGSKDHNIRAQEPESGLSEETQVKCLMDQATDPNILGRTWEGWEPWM

[22] = target: T3, Phosphatidylinositol 4,5-bisphosphate 3-kinase catalytic subunit alpha isoform; test: Inhibition of human recombinant PI3Kalpha using PIP2/ATP as substrate incubated for 20 mins followed by substrate addition by Kinase Glo reagent based luminescence assay
[23] = Volume of distribution at steady state in dog at 1 mg/kg, iv or 2 mg/kg, po; assay type: ADME, organism-based, Canis lupus familiaris; details: in vivo, read-out: Vdss
Mus musculus = test: Time duration during which free plasma concentration stays above in-vitro ATM IC50 level in nude mouse at 50 mg/kg, po; assay type: ADME, organism-based; details: in vivo; outline: as §2
[24] = target: T4, DNA-dependent protein kinase catalytic subunit; test: Inhibition of DNAPK (unknown origin) using p53-based peptide substrate preincubated for 5 min prior to ATP addition
[25] = Intrinsic clearance in dog hepatocytes assessed per million cells; assay type: ADME, cell-based, Canis lupus familiaris, Hepatocyte; details: read-out: CLH; outline: as §1
[26] = Intrinsic clearance in rat hepatocytes assessed per million cells; assay type: ADME, cell-based, Hepatocyte; details: read-out: CLH; outline: as §1
physchem = details: octanol/buffer, pH 7.4
[27] = target: Phosphatidylinositol 4,5-bisphosphate 3-kinase catalytic subunit gamma isoform (Homo sapiens, UniProt P48736); test: Inhibition of human recombinant PI3Kgamma using PIP2/ATP as substrate incubated for 20 mins followed by substrate addition by Kinase Glo reagent based luminescence assay
[28] = target: Vascular endothelial growth factor receptor 2 (Homo sapiens, UniProt P35968); test: Inhibition of KDR (unknown origin)
[29] = Thermodynamic solubility of the compound in 0.1M aqueous phosphate buffer at pH 7.4 after 24 hrs by LC-UV analysis; assay type: physicochemical; details: read-out: Therm_solubility
Outline: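 Solid samples equilibrated in 0.1 M aqueous phosphate buffer, pH 7.4, for 24 h at 25 °C.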

[30] = Oral bioavailability in dog at 2 mg/kg; assay type: ADME, organism-based, Canis lupus familiaris; details: in vivo
[31] = Volume of distribution at steady state in Han Wistar rat at 2 mg/kg, iv or 5 mg/kg, po; assay type: ADME, organism-based; details: in vivo, read-out: Vdss
in vitro [32] = details: rat, hepatocytes
[33] = Fraction unbound in rat plasma by equilibrium dialysis method; assay type: ADME, cell-free
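Throughout, for logD: determined by the shake flask method.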

**Q.** For COCc1ccc(-c2cc3c(N[C@@H](C)c4ccn(C)n4)c(C(N)=O)cnc3cc2F)cn1, which hepatocyte CLint [1] is on record?
**A.** < 1.5 µL/min/1e6 cells

**Q.** And the TGI (SW-620)?
**A.** Active

**Q.** What about the bioavailability [2] of the same molecule?
**A.** 29%

**Q.** And the fraction unbound [3]?
**A.** 0.17

**Q.** And the Papp A→B [4]?
**A.** 14 ×10⁻⁶ cm/s

**Q.** What about the inhibition [5] of the same molecule?
**A.** 56%

**Q.** And the clearance [6]?
**A.** 13 mL/min/kg

**Q.** What about the inhibition [7] of the same molecule?
**A.** 57%

**Q.** What about the AUC(0-t) at 24 h [8] of the same molecule?
**A.** 33 µM·h

**Q.** What about the fraction unbound [9] of the same molecule?
**A.** 0.18

**Q.** And the Cmax [10]?
**A.** 17 µM

**Q.** And the IC50 [11]?
**A.** 12.8 µM

**Q.** And the hepatocyte CLint [12]?
**A.** 28 µL/min/1e6 cells

**Q.** What about the inhibition [13] of the same molecule?
**A.** 55%

**Q.** And the clearance [14]?
**A.** 13 mL/min/kg

**Q.** And the IC50 [15]?
**A.** 1.48 µM

**Q.** What about the IC50 [16] of the same molecule?
**A.** > 17.5 µM

**Q.** What about the IC50 [17] of the same molecule?
**A.** 18.8 µM

**Q.** And the hepatocyte CLint at 1.5 h (in vitro [18])?
**A.** < 1.5 µL/min/1e6 cells

**Q.** What about the fraction unbound [19] of the same molecule?
**A.** 0.18

**Q.** And the IC50 [20]?
**A.** > 100 µM

**Q.** What about the IC50 [21] of the same molecule?
**A.** > 30 µM

**Q.** And the IC50 [22]?
**A.** 0.445 µM

**Q.** And the Vd [23]?
**A.** 1.4 L/kg

**Q.** What about the Time (Mus musculus) of the same molecule?
**A.** 10 h

**Q.** What about the IC50 [24] of the same molecule?
**A.** 0.37 µM

**Q.** What about the hepatocyte CLint [25] of the same molecule?
**A.** 2 µL/min/1e6 cells

**Q.** And the hepatocyte CLint [26]?
**A.** 5.3 µL/min/1e6 cells

**Q.** And the logD (physchem)?
**A.** 2.7

**Q.** And the IC50 [27]?
**A.** 7.1 µM

**Q.** And the IC50 [28]?
**A.** 79 µM

**Q.** And the solubility thermodynamic at 24 h [29]?
**A.** 69 µM (≈ 30 µg/mL)

**Q.** What about the bioavailability [30] of the same molecule?
**A.** 71%

**Q.** What about the Vd [31] of the same molecule?
**A.** 1 L/kg

**Q.** What about the hepatocyte CLint at 1.5 h (in vitro [32]) of the same molecule?
**A.** 5.3 µL/min/1e6 cells

**Q.** What about the fraction unbound [33] of the same molecule?
**A.** 0.12
